Results published in ChEMBL document CHEMBL3108717, “Dysideanones A-C, unusual sesquiterpene quinones from the South China Sea sponge Dysidea avara” (J Nat Prod, 2014).
Converted amounts (≈) assume the structure as drawn. The source made the active and inactive calls. No cut-off for these calls is given here.

Experiments:
HepG2 = test: Cytotoxicity against human HepG2 cells after 48 hrs by MTT assay; format: functional, cell-based; conditions: HepG2, 48 h
How it was run: (§1)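 MTT assay. Cells grown in RPMI1640 or DMEM with 10% fetal bovine serum at 37 °C, 5% CO2. Adherent cells allowed to attach 12 h before dosing; suspended cells seeded at dosing, initial density 1 × 10^5 cells/mL. Tested at 1, 10, 50 and 100 μM for 48 h in triplicate, 5-fluorouracil as positive control. Cells solubilized with DMSO, OD read at 595 nm. IC50 taken from mean-OD versus concentration curves.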

HeLa = test: Cytotoxicity against human HeLa cells after 48 hrs by MTT assay; format: functional, cell-based; how it was run: as §1
Bacillus subtilis = test: Antibacterial activity against Bacillus subtilis at 1 mg/mL; format: functional, organism-based
Staphylococcus aureus [1] = test: Antibacterial activity against Staphylococcus aureus at 1 mg/mL; format: functional, organism-based
Rhodotorula glutinis = test: Antifungal activity against Rhodotorula glutinis at 1 mg/mL; format: functional, organism-based
Aspergillus niger = test: Antifungal activity against Aspergillus niger at 1 mg/mL; format: functional, organism-based
Candida albicans = test: Antifungal activity against Candida albicans at 1 mg/mL; format: functional, organism-based
Staphylococcus aureus [2] = test: Antibacterial activity against methicillin/multi-drug-resistant Staphylococcus aureus assessed as growth inhibition; format: functional

| SMILES | IC50 (HepG2) | IC50 (HeLa) | Activity (Bacillus subtilis) | Activity (Staphylococcus aureus [1]) | Activity (Rhodotorula glutinis) | Activity (Aspergillus niger) | Activity (Candida albicans) | MIC50 (Staphylococcus aureus [2]) |
| --- | --- | --- | --- | --- | --- | --- | --- | --- |
| C=C1CC[C@@H]2C3=C(C[C@]4(C)[C@@H](C)CC[C@@]1(C)[C@@H]24)C(=O)C(OCC)=CC3=O | 9.4 µM | 7.1 µM | inactive | inactive | inactive | inactive | inactive | – |
| CC1=CCC[C@H]2[C@]3(C)CC4=CC(=O)C=C[C@@]4(O)[C@]3(C)CC[C@]12C | – | – | inactive | inactive | inactive | inactive | inactive | – |
| C=C1[C@H]2C[C@]3(C)C(C)=CCC[C@H]3[C@]1(C)CC1=C2C(=O)C=C(OCC)C1=O | – | – | – | – | – | – | – | 0.2 mg/L (≈ 0.567 µM) |
| O=c1[nH]cc(F)c(=O)[nH]1 [FLUOROURACIL] | 7.6 µM | 2.3 µM | – | – | – | – | – | – |
| CC1=CC[C@H]2[C@H]3[C@](C)(CC4=CC(=O)C=C[C@@]42O)[C@@H](C)CC[C@]13C | – | – | inactive | inactive | inactive | inactive | inactive | – |
